# Data as given in ChEMBL document CHEMBL4138284, “Biomimetic Stereoselective Sulfa-Michael Addition Leads to Platensimycin and Platencin Sulfur Analogues against Methicillin-Resistant Staphylococcus aureus” (J Nat Prod, 2018).
# What was measured:
# Staphylococcus aureus [1] = experiment: Antibacterial activity against methicillin-resistant Staphylococcus aureus isolate 8 incubated overnight by agar dilution method; format: functional
# How it was run: (§1)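 MIC by agar dilution. Strains were grown overnight in LB broth and diluted, then about 10^4 CFU (2 μL spots) were spotted onto LB agar plates containing test compound at 0.5 to 8 μg mL−1 agar. Plates were incubated overnight at 37 °C and inspected for growth. Clinical MSSA and MRSA isolates came from local hospitals.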
# Staphylococcus aureus [2] = experiment: Antibacterial activity against methicillin-resistant Staphylococcus aureus isolate 6 incubated overnight by agar dilution method; format: functional; how it was run: as §1
# Staphylococcus aureus [3] = experiment: Antibacterial activity against methicillin-sensitive Staphylococcus aureus isolate 3 incubated overnight by agar dilution method; format: functional; how it was run: as §1
# Staphylococcus aureus [4] = experiment: Antibacterial activity against Staphylococcus aureus ATCC 29213 incubated overnight by agar dilution method; format: functional; how it was run: as §1
# Staphylococcus aureus [5] = experiment: Antibacterial activity against methicillin-sensitive Staphylococcus aureus isolate 4 incubated overnight by agar dilution method; format: functional; how it was run: as §1
# Staphylococcus aureus [6] = experiment: Antibacterial activity against methicillin-resistant Staphylococcus aureus isolate 11 incubated overnight by agar dilution method; format: functional; how it was run: as §1
# Staphylococcus aureus [7] = experiment: Antibacterial activity against methicillin-resistant Staphylococcus aureus isolate 10 incubated overnight by agar dilution method; format: functional; how it was run: as §1
# Staphylococcus aureus [8] = experiment: Antibacterial activity against methicillin-resistant Staphylococcus aureus isolate 7 incubated overnight by agar dilution method; format: functional; how it was run: as §1
# Staphylococcus aureus [9] = experiment: Antibacterial activity against methicillin-sensitive Staphylococcus aureus isolate 1 incubated overnight by agar dilution method; format: functional; how it was run: as §1
# Staphylococcus aureus [10] = experiment: Antibacterial activity against methicillin-resistant Staphylococcus aureus isolate 5 incubated overnight by agar dilution method; format: functional; how it was run: as §1
# Staphylococcus aureus [11] = experiment: Antibacterial activity against methicillin-resistant Staphylococcus aureus isolate 9 incubated overnight by agar dilution method; format: functional; how it was run: as §1
# Staphylococcus aureus [12] = experiment: Antibacterial activity against methicillin-sensitive Staphylococcus aureus isolate 2 incubated overnight by agar dilution method; format: functional; how it was run: as §1
# [13] = Stability of the compound in PBS at pH 5.8 at 0.1 mg/ml after 16 hrs by HPLC analysis; format: physicochemical; conditions: buffer, pH 5.8, 16 h
# How it was run: (§2)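 Compound at 0.1 mg mL−1 dissolved in 1 mM PBS at the stated pH. Held at 37 °C for 16 h. Remaining compound and retro-Michael reversion products analysed by HPLC.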
# [14] = Stability of the compound in PBS at pH 7.1 at 0.1 mg/ml after 16 hrs by HPLC analysis; format: physicochemical; conditions: buffer, pH 7.1, 16 h; how it was run: as §2
SMILES,MIC (Staphylococcus aureus [1]) [µg/mL],MIC (Staphylococcus aureus [2]) [µg/mL],MIC (Staphylococcus aureus [3]) [µg/mL],MIC (Staphylococcus aureus [4]) [µg/mL],MIC (Staphylococcus aureus [5]) [µg/mL],MIC (Staphylococcus aureus [6]) [µg/mL],MIC (Staphylococcus aureus [7]) [µg/mL],MIC (Staphylococcus aureus [8]) [µg/mL],MIC (Staphylococcus aureus [9]) [µg/mL],MIC (Staphylococcus aureus [10]) [µg/mL],MIC (Staphylococcus aureus [11]) [µg/mL],MIC (Staphylococcus aureus [12]) [µg/mL],Stability [13],Stability [14]
C[C@]12C[C@]34C[C@@H]1C[C@H](O2)[C@H]3[C@](C)(CCC(=O)Nc1c(O)ccc(C(=O)O)c1O)C(=O)C[C@@H]4SC(=O)c1ccc(Br)cc1,1,1,1,1,1,2,1,1,1,2,1,1,–,–
C[C@]12C[C@@]34C=CC(=O)[C@@](C)(CCC(=O)Nc5c(O)ccc(C(=O)O)c5O)[C@@H]3[C@H](C[C@@H]1C4)O2,1,1,0.5,1,0.5,1,0.5,1,0.5,1,1,0.5,–,–
C[C@]12C[C@]34C[C@@H]1C[C@H](O2)[C@H]3[C@](C)(CCC(=O)Nc1c(O)ccc(C(=O)O)c1O)C(=O)C[C@@H]4SC(=O)c1ccccc1,1,1,1,1,1,2,1,2,1,2,1,1,Stable,Stable
C[C@]12C[C@]34C[C@@H]1C[C@H](O2)[C@H]3[C@](C)(CCC(=O)Nc1c(O)ccc(C(=O)O)c1O)C(=O)C[C@@H]4SC(=O)c1cccs1,2,2,1,2,1,1,1,8,1,2,1,1,–,–
"C=C1C[C@@]23CCC1C[C@@H]2[C@](C)(CCC(=O)Nc1c(O)ccc(C(=O)O)c1O)C(=O)C[C@@H]3SC(=O)Cc1ccc(F)cc1 (single isomer, unassigned)",1,2,1,4,0.5,4,1,4,1,2,1,1,–,–
"C=C1C[C@@]23CCC1C[C@@H]2[C@](C)(CCC(=O)Nc1c(O)ccc(C(=O)O)c1O)C(=O)C[C@@H]3Sc1ccc(C)cc1 (single isomer, unassigned)",1,1,0.5,2,0.5,2,1,2,1,2,1,0.5,–,–
C[C@]12C[C@]34C[C@@H]1C[C@H](O2)[C@H]3[C@](C)(CCC(=O)Nc1c(O)ccc(C(=O)O)c1O)C(=O)C[C@@H]4SC(=O)c1ccccc1C(F)(F)F,1,1,1,2,1,4,1,2,1,1,1,1,–,–
C[C@]12C[C@]34C[C@@H]1C[C@H](O2)[C@H]3[C@](C)(CCC(=O)Nc1c(O)ccc(C(=O)O)c1O)C(=O)C[C@@H]4SC(=O)c1ccc(F)cc1,2,1,1,1,1,2,1,1,1,2,1,1,–,–
C[C@]12C[C@]34C[C@@H]1C[C@H](O2)[C@H]3[C@](C)(CCC(=O)Nc1c(O)ccc(C(=O)O)c1O)C(=O)C[C@@H]4SC(=O)c1ccc(C(F)(F)F)cc1,1,1,1,1,1,2,1,2,0.5,2,1,1,–,–
CCS[C@H]1CC(=O)[C@@](C)(CCC(=O)Nc2c(O)ccc(C(=O)O)c2O)[C@@H]2[C@@H]3C[C@H]4C[C@]12C[C@]4(C)O3,1,2,1,0.5,1,1,1,1,0.5,1,1,0.5,Stable,Stable
